UBC9 SUMO inh – inhibitors of in vitro SUMOylation cascade, primary screen, biochemical, HTRF, uHTS | SUMO-conjugating enzyme UBC9 (Homo sapiens), P63279 | HTRF SUMOylation assay, SAE1/SAE2 + UBC9 | inhibition, % at 35 µM | actives 0.36% (n = 290,000) | AID 2006, 2009; in the data active means inhibition above about 50%, passing the limit was not always enough
Target sequence (P63279 whole entry, looked up): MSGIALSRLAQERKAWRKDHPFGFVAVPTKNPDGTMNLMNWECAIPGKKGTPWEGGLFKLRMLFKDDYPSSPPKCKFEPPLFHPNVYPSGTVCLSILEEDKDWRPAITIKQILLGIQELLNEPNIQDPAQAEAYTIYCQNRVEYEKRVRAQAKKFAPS
GSTO1 counter – inhibitors of recombinant GSTO1, primary screen, counter-screen for RBBP9 inhibitor project, biochemical, fluorescence polarization; activity-based probe fluorescence polarization; actives 1.1% (n = 300,000); Glutathione S-transferase omega-1 (Homo sapiens), P78417; inhibition, % at 5.96 µM;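 active means inhibition above the campaign mean inhibition plus 3 SD, cut at about 35% in these data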;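 further: 0% = GSTO1-1 with DMSO and 100% = wells lacking GSTO1-1 enzyme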
Target sequence (P78417 whole entry, looked up): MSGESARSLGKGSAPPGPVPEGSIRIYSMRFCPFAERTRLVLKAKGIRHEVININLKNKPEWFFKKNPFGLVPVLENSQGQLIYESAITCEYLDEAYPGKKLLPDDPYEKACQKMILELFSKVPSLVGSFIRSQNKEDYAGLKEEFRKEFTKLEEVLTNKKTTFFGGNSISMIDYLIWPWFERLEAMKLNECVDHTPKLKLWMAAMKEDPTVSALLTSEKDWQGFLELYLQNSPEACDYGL
TDP2 absorb – human TDP2 enzyme inhibitors, primary screen, biochemical, epi absorbance, recombinant enzyme; inhibition, % at 12.8 µM; T5PNP hydrolysis, p-nitrophenol absorbance 415 nm; Tyrosyl-DNA phosphodiesterase 2 (Homo sapiens), O95551; actives 0.34% (n = 370,000);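 active means inhibition above the mean of all tested compounds plus 3 SD, set per campaign, cut at about 25% in these data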;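 further: 0% = DMSO with enzyme and 100% = buffer with substrate but no TDP2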
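Test system: human TDP2 enzyme; Input: 120 nM TDP2 per well; Buffer or medium: Mg2+-containing Tris-HCl buffer, pH 7.5; Reagent: 5 mM T5PNP; Dosing: 12.8 µM single point, 1% DMSO; Incubation: reaction 2 h, 37 °C; Detection: p-Nitrophenol epi absorbance; Read-out: % inhibition relative to enzyme-containing and enzyme-free wells; Replicates: single well per compound.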
GASC-1 inh – inhibitors of GASC-1 histone demethylase, primary screen, biochemical, fluorescence, DELFIA europium | Lysine-specific demethylase 4C (Homo sapiens), Q9H3R0 | GST-JMJD2C(1-420) H3K9me3 demethylation | inhibition, % at 2.35 µM | actives 0.069% (n = 330,000);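 active means more than half of a compound's replicate wells show inhibition beyond 50%, single wells judged on their own value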;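 further: signal counts dimethyl H3K9 product captured on neutravidin plate; 0% = median of DMSO wells and 100% = 0.3 times that DMSO median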
PAD4 FP inh – human PAD4 inhibitors, primary screen, biochemical, fluorescence polarization, 1536-well format | recombinant PAD4, RCA probe fluorescence polarization | inhibition, % at 6.36 µM | actives 0.41% (n = 330,000);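 active means percent inhibition above a cutoff equal to the mean of all tested compounds plus 3 SD, cut at about 15% in these data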;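 further: 0% = PAD4 with RCA probe and DMSO and 100% = probe without PAD4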
Apaf-1 inh – inhibitors of human Apaf-1 apoptosome, primary screen, biochemical, DEVD-Rh110 fluorescence, uHTS; inhibition, % at 20 µM; actives 0.71% (n = 330,000); reconstituted apoptosome caspase-3 activity; Apoptotic protease-activating factor 1 (Homo sapiens), O14727; active means inhibition of at least 40% at 20 µM;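 further: plate controls were DMSO wells for no effect and DEVD-CHO caspase inhibitor wells for full effect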
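Medium: Hepes buffer, pH 7.5 / System: biochemical Apaf-1 apoptosome reconstitution / Measured by: Rh110 fluorescence, excitation 480 nm, emission 540 nm / Times: compound with Apaf-1, dATP, procaspase-3 30 min, then 50 min reaction, room temperature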
Active calls of the source: *; ? = inconclusive; . = not tested or not shown. Rows were chosen to be rich in hits. Some 1.6% of all compounds tested hit in one or more screens of this group.

SMILES	UBC9 SUMO inh	GSTO1 counter	TDP2 absorb	GASC-1 inh	PAD4 FP inh	Apaf-1 inh
CCC(=O)OCCNc1cc(SCCC(=O)OC)c2nonc2c1[N+](=O)[O-]	63*	7	-1	1	-12	24
COC(=O)[C@H]1C[C@@]2(C)c3ccccc3N(S(=O)(=O)c3ccccc3)[C@H]2N1	.	.	8	.	.	.
CCN1C(=O)C(NC(C)=O)c2cc(OC)ccc21 (stereo not drawn)	11	-1	11	-2	1	-6
N#CCCN(C(=O)COC(=O)c1nc(Cl)ccc1Cl)c1ccccc1	.	-3	5	7	-6	6
Clc1ccccc1Cn1nnc2c(NCCN3CCOCC3)ncnc21	-6	2	-6	91*	0	-19
Cc1nc2sc(C(=O)NCc3nccs3)c(N)c2c(C)c1Cl	.	.	2	.	.	.
O=C1CCCC2=C1C(c1ccc(O)c(O)c1)Nc1ccc3ncccc3c12 (stereo not drawn)	29	78*	-3	-2	1	4
Cc1cc(C)nc(Nc2cccc(C(F)(F)F)c2)n1	5	36*	-10	-2	-1	5
CCCCCCc1cc2cc(-c3nnc(-c4cc(OC)c(OC)c(OC)c4)o3)c(=O)oc2cc1O	3	4	.	-5	-3	63*
COc1ccc(CN2CCCCC2C)cc1C (stereo not drawn)	21	8	-6	26	-5	-7
CCCCCCSc1ccc(-c2nc3cc(C)ccn3c2NC2CCCCC2)cc1	.	.	12	-18	-2	47*
Cc1cccc(N(Cc2cc(=O)[nH]c3ccccc23)C(=O)C(C)C)c1	12	3	-3	-7	-2	8
Cc1nnc(NC(=O)CSc2ccc(-c3ccco3)nn2)s1	44	54*	-6	9	-2	-4
CC1=CC2(C(Cc3ccccc3)N(CC3CC3)C(=NC(=O)c3ccccc3)N2C(=O)OCc2ccccc2)n2c(=O)n(-c3ccccc3)c(=O)n2C1 (stereo not drawn)	.	.	-6	.	.	.
CC(C)CN1C(=O)[C@@]2(CC(=O)N(C)C2c2ccccc2)c2cc(-n3cc(CCc4ccccc4)nn3)ccc21 (stereo partly drawn)	.	.	-17	.	.	.
CCCCCC#CCC#CCC#CCC#CCCCC(=O)O	58*	29	.	?	-3	41*
Cc1ccc(-n2nc3ccc(N)cc3n2)cc1	48	30	21	-3	-7	82*
Cn1c2ccccc2c(=O)c2c(=O)n(Cc3cccc4ccccc34)cnc21	.	.	-7	.	.	.
Cc1cc[n+](-c2nc3ccccc3nc2[N-]S(=O)(=O)c2ccccc2)cc1	12	4	-1	0	-6	1
CCOc1cc2c(C#N)c(N3CCNCC3)nc(N)c2c(N)n1	87*	7	2	13	2	21
O=C1CN(C(=O)CCCc2c[nH]c3ccccc23)c2ccccc2N1	10	3	-1	54*	4	6
COc1cc(NCCCCCCN)c2ncccc2c1OC	.	.	52*	.	.	.
O=C1COc2ccc(S(=O)(=O)NCc3ccccc3)cc2N1	-6	36*	1	-2	-9	6
CCC(=O)c1ccc(/C=C/c2nc3ccccc3n2C)o1	62*	-4	-10	5	-3	2
CCCCCCCC(=O)Nc1ccc(C(=O)N/N=C/c2cccc([N+](=O)[O-])c2)cc1	50*	-5	-1	-1	-1	0
O=C(c1cccc(C(F)(F)F)c1)N1CC[C@H]2[C@H](CCCN2Cc2ccc(F)cc2)C1	.	.	-5	.	.	.
O=C(Nc1cccc(Cl)c1)Nn1cnnc1	51*	7	-7	-5	4	0
Cc1cccc(-c2cccc3c4c([nH]c23)[C@@H]2C[C@H](N(C)C(=O)Nc3ccccc3)[C@H]([C@H](C)O)C(=O)N2CC4)c1	.	.	-7	.	.	.
